These results are taken from ChEMBL document CHEMBL1938247, “Synthesis and evaluation of inhibitors of bacterial drug efflux pumps of the major facilitator superfamily” (2011).

In brackets after ≈: the same amount, converted by molar mass. Activity calls are given as the source filed them. Where a SMILES comes first, the peptide text is derived from it. [ ]: non-standard residue; d: D form. The star is where a group is joined. ξ: configuration not given here. ξhPhe = NC(CCc1ccccc1)C(=O)O; βNA = c1ccc2cc(N*)ccc2c1 Bounds are passed on as bounds.

Assay [1] relates to Streptomyces coelicolor. Nature of the assay: Antibacterial activity against Streptomyces coelicolor after 48 hrs. Type of assay: functional.
The test system of assay [2] is Streptomyces coelicolor. Put plainly: Potentiation of chloramphenicol-induced antibacterial activity against Streptomyces coelicolor at 25 ug/mL after 48 hrs relative to control. Type of assay: functional. The method, boiled down: (§1)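 1 μL of a 10⁸ cfu/μL spore stock patched per plate; incubated at 30 °C. Strains: wild-type S. coelicolor, or PCR-targeted null mutants lacking cmlR1, cmlR2 or both. Reference efflux inhibitor MC-207,110 (Phe-Arg-β-naphthylamide) tested at the same 25 μg/mL.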

The test system of assay [3] is Streptomyces coelicolor. Nature of the assay: Antibacterial activity against Streptomyces coelicolor at 25 ug/mL after 48 hrs. Type of assay: functional, organism-based. The method, boiled down:
(§2)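 Strains: wild-type S. coelicolor, or PCR-targeted null mutants lacking cmlR1, cmlR2 or both. Inhibitors HPLC-purified before testing; inhibitor alone at 25 μg/mL also checked for intrinsic toxicity.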

Assay [4] deals with Streptomyces coelicolor. Put plainly: Inhibition of cmlR1 overexpressed in Streptomyces coelicolor assessed as potentiation of chloramphenicol-induced antibacterial activity measuring reduction in MIC of chloramphenicol at 25 ug/mL after 48 hrs relative to control. Put shortly: (§3)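 The cmlR1/cmlR2 double-null S. coelicolor strain was engineered to over-express cmlR1 or cmlR2 from a strong constitutive promoter. Spores (1 μL of a 10⁸ cfu/μL stock) were patched on Difco nutrient agar with 25 μg/mL inhibitor and varying chloramphenicol, then incubated at 30 °C. The chloramphenicol MIC (μg/mL) was read, and fold-potentiation was taken relative to the MIC without inhibitor.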

In assay [5] the test system is Streptomyces coelicolor. Put plainly: Antibacterial activity against cmlR1-deficient Streptomyces coelicolor at 25 ug/mL after 48 hrs. It counts as functional, organism-based. Put shortly: as §2
Assay [6] concerns Streptomyces coelicolor. Nature of the assay: Potentiation of chloramphenicol-induced antibacterial activity against cmlR2-deficient Streptomyces coelicolor at 25 ug/mL after 48 hrs relative to control. Type of assay: functional. Put shortly: as §1
For assay [7], the system named is Streptomyces coelicolor. Nature of the assay: Antibacterial activity against cmlR1 and cmlR2-deficient Streptomyces coelicolor at 25 ug/mL after 48 hrs. It counts as functional, organism-based. The method, boiled down:
as §2

Assay [8] deals with Streptomyces coelicolor. Nature of the assay: Potentiation of chloramphenicol-induced antibacterial activity against cmlR1 and cmlR2-deficient Streptomyces coelicolor at 25 ug/mL after 48 hrs relative to control. It counts as functional. Put shortly: as §1
Assay [9] has as its system Streptomyces coelicolor. Put plainly: Antibacterial activity against cmlR2-deficient Streptomyces coelicolor at 25 ug/mL after 48 hrs. It counts as functional, organism-based. Put shortly:
as §2

Assay [10] deals with Streptomyces coelicolor. Put plainly: Antibacterial activity against Streptomyces coelicolor overexpressing cmlR1 at 25 ug/mL after 48 hrs. It counts as functional, organism-based. The method, boiled down: (§4)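 Host strains were the cmlR1/cmlR2 double-null S. coelicolor carrying cmlR1 or cmlR2 under a strong constitutive promoter, selected for hygromycin resistance. Growth was checked on Difco nutrient agar containing 25 μg/mL test compound alone, with plates kept at 30 °C.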

Assay [11] concerns Streptomyces coelicolor. Put plainly: Antibacterial activity against Streptomyces coelicolor overexpressing cmlR2 at 25 ug/mL after 48 hrs. Type of assay: functional, organism-based. Put shortly: as §4
Assay [12] has as its system Streptomyces coelicolor. Put plainly: Potentiation of chloramphenicol-induced antibacterial activity against cmlR1-deficient Streptomyces coelicolor at 25 ug/mL after 48 hrs relative to control. It counts as functional. Put shortly: as §1
The test system of assay [13] is Streptomyces coelicolor. Nature of the assay: Inhibition of cmlR2 overexpressed in Streptomyces coelicolor assessed as potentiation of chloramphenicol-induced antibacterial activity measuring reduction in MIC of chloramphenicol at 25 ug/mL after 48 hrs relative to control. The method, boiled down: as §3
Assay [14] concerns Streptomyces coelicolor. Put plainly: Potentiation of chloramphenicol-induced antibacterial activity against Streptomyces coelicolor at 25 ug/mL after 48 hrs relative to MC-207,110. Type of assay: functional. Put shortly:
as §1

What is called MIC is the smallest concentration in the dilution series that meets the test's criterion for growth inhibition. High values mean a less susceptible organism, low ones a more susceptible organism. For the molecule `NCCC[C@H](N)C(=O)NC(CCc1ccccc1)C(=O)Nc1ccc2ccccc2c1` (mixture of isomers), in the assay on Streptomyces coelicolor [1], inhibition of growth (MIC) required 10 mg/L. Also, the “fold change (FC)” value in the assay with Streptomyces coelicolor [2] came to 6.5. Also, the result in the assay on Streptomyces coelicolor [3] was inactive.

Consider `NCCCCC(=O)NC(CCc1ccccc1)C(=O)Nc1ccc2ccccc2c1` (stereo not drawn), for which the result with Streptomyces coelicolor [2] was Active. Also, the result with Streptomyces coelicolor [3] was inactive.

`NCCC[C@@H](N)C(=O)NC(CCc1ccccc1)C(=O)NCc1ccccc1` (stereo partly drawn): in the assay on Streptomyces coelicolor [2], the result was Active. Moreover, the outcome with Streptomyces coelicolor [3] was inactive.

In the case of `CN(C(=O)[C@H](N)CCCN)C(CCc1ccccc1)C(=O)Nc1ccc2ccccc2c1` (stereo partly drawn), in the assay on Streptomyces coelicolor [2], the outcome was Active. Further, in the assay with Streptomyces coelicolor [3], the result was inactive.

On to `NCCC[C@@H](N)C(=O)NC(C(=O)Nc1ccc2ccccc2c1)c1ccccc1` (stereo partly drawn), for which the result with Streptomyces coelicolor [2] was Active. Moreover, the result in the assay on Streptomyces coelicolor [3] was inactive.

`NCCC[C@H](N)C(=O)N[C@@H](CCc1ccccc1)C(=O)Nc1ccc2ccccc2c1` yielded an MIC with Streptomyces coelicolor [1] of 11 mg/L (≈ 26.3 µM). Moreover, the “fold change (FC)” value in the assay with Streptomyces coelicolor [2] worked out at 5.9. Moreover, the result with Streptomyces coelicolor [3] was inactive.

With `NCCC(=O)NC(CCc1ccccc1)C(=O)Nc1ccc2ccccc2c1` (stereo not drawn), the outcome in the assay with Streptomyces coelicolor [2] was Active. Also, the result in the assay with Streptomyces coelicolor [3] was inactive.

In turn, `N=C(N)NCCC[C@H](NC(=O)[C@@H](N)Cc1ccccc1)C(=O)Nc1ccc2ccccc2c1` [PABETAN] (H-Phe-Arg-βNA) returned an MIC with Streptomyces coelicolor [1] of 25 mg/L (≈ 56 µM). In addition, the “fold change (FC)” value in the assay on Streptomyces coelicolor [2] amounted to 2.6. In the assay on Streptomyces coelicolor [3], the result was inactive.

As for `NCCC[C@H](N)C(=O)NC(CCc1ccccc1)C(=O)Nc1cnc2ccccc2c1` (mixture of isomers), in the assay on Streptomyces coelicolor [1], the MIC was above 40 mg/L. Also, the result with Streptomyces coelicolor [3] was inactive.

Consider `COc1ccc(C(NC(=O)[C@H](N)CCCN)C(=O)Nc2ccc3ccccc3c2)cc1` (stereo partly drawn), for which the result in the assay with Streptomyces coelicolor [2] was Active. The outcome with Streptomyces coelicolor [3] was inactive.

For `CC(C)C(NC(=O)[C@H](N)CCCN)C(=O)Nc1ccc2ccccc2c1` (stereo partly drawn), the result with Streptomyces coelicolor [2] was Active. Further, in the assay on Streptomyces coelicolor [3], the result was inactive.

Consider `NCCC[C@@H](N)C(=O)OC(CCc1ccccc1)C(=O)Nc1ccc2ccccc2c1` (stereo partly drawn), for which the outcome in the assay on Streptomyces coelicolor [3] was inactive.

Consider `NCC(=O)NC(CCc1ccccc1)C(=O)Nc1ccc2ccccc2c1` (stereo not drawn) (H-Gly-[ξhPhe]-βNA), for which the outcome in the assay on Streptomyces coelicolor [2] was Active. In the assay on Streptomyces coelicolor [3], the result was inactive.

Turning to `NCCC[C@H](N)C(=O)N[C@H](CCc1ccccc1)C(=O)Nc1ccc2ccccc2c1`, the fold change (FC) in the assay with Streptomyces coelicolor [4] turned out to be 3.5; with Streptomyces coelicolor [2] it was 7.2; in the assay with Streptomyces coelicolor [6] it was 2.4; with Streptomyces coelicolor [8], 1.8; in the assay on Streptomyces coelicolor [12], 3.3; in the assay on Streptomyces coelicolor [13], 7.3. The “fold change (FC)” value in the assay on Streptomyces coelicolor [14] was determined as 3. In the assay on Streptomyces coelicolor [1], this molecule registered an MIC of 9 mg/L (≈ 21.5 µM). Further, the result in the assay on Streptomyces coelicolor [5], with Streptomyces coelicolor [7], in the assay on Streptomyces coelicolor [9], in the assay on Streptomyces coelicolor [10], in the assay with Streptomyces coelicolor [11] and with Streptomyces coelicolor [3] was inactive.

With `CC(C)(C)NC(=O)C(CCc1ccccc1)NC(=O)[C@H](N)CCCN` (stereo partly drawn), the outcome in the assay on Streptomyces coelicolor [2] and with Streptomyces coelicolor [3] was inactive.

In the case of `CCCCNC(=O)C(CCc1ccccc1)NC(=O)[C@H](N)CCCN` (stereo partly drawn), the outcome in the assay with Streptomyces coelicolor [2] and with Streptomyces coelicolor [3] was inactive.

On to `NCCC[C@@H](N)C(=O)NC(CCc1ccccc1)C(=O)Nc1cnc2ccccc2c1` (mixture of isomers), for which, in the assay on Streptomyces coelicolor [1], the MIC is above 40 mg/L. Also, in the assay with Streptomyces coelicolor [3], the result was inactive.

In the case of `NCCCCCC(=O)NC(CCc1ccccc1)C(=O)Nc1ccc2ccccc2c1` (stereo not drawn), the result in the assay with Streptomyces coelicolor [2] was Active. Moreover, the result in the assay on Streptomyces coelicolor [3] was inactive.

For `NCCC[C@@H](N)C(=O)NC(CCc1ccccc1)C(=O)NC1CCCCC1` (stereo partly drawn), the outcome with Streptomyces coelicolor [2] and in the assay with Streptomyces coelicolor [3] was inactive.

In the assay with Streptomyces coelicolor [1], `NCCC[C@@H](N)C(=O)NC(CCc1ccccc1)C(=O)Nc1ccc2ccccc2c1` (mixture of isomers) had a minimum inhibitory concentration (MIC) of 10 mg/L. Moreover, the “fold change (FC)” value in the assay on Streptomyces coelicolor [2] was 6.5. The outcome in the assay on Streptomyces coelicolor [3] was inactive.

Consider `NCCC[C@@H](N)C(=O)NC(C(=O)Nc1ccc2ccccc2c1)c1ccc([N+](=O)[O-])cc1` (stereo partly drawn), for which the outcome in the assay with Streptomyces coelicolor [2] was Active. In the assay with Streptomyces coelicolor [3], the outcome was inactive.

For the molecule `NCCC[C@@H](N)C(=O)NC(C(=O)Nc1ccc2ccccc2c1)c1ccco1` (stereo partly drawn), the result in the assay on Streptomyces coelicolor [3] was inactive.
